In ChEMBL document CHEMBL4033715, “Optimization and biological evaluation of 2-aminobenzothiazole derivatives as Aurora B kinase inhibitors” (Bioorg Med Chem, 2017):
The source made the active and inactive calls. The calls are words filed in the database; no cut-off is given here.

Columns and labels:
[1] = molecular target: T1, Aurora kinase B (Homo sapiens, UniProt Q96GD4); test: Inhibition of recombinant full length human N-terminal GST-tagged Aurora B expressed in baculovirus infected Sf9 cells using myelin basic protein as substrate after 60 mins by ADP-Glo luminescence assay
T1 sequence (Q96GD4 whole entry): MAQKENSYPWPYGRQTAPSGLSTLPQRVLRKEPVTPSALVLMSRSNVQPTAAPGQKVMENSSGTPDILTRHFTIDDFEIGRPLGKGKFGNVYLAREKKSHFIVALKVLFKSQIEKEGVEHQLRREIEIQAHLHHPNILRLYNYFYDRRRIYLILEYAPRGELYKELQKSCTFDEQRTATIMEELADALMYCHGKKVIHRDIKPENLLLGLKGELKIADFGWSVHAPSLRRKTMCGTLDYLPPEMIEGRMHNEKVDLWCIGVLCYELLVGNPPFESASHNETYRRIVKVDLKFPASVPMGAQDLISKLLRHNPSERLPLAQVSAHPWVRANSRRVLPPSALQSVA
In short: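 ADP-Glo assay with purified active Aurora B, myelin basic protein substrate, 10 µM ATP, 60 min kinase reaction at room temperature followed by luminescence detection. IC50 determined for compounds exceeding 50% inhibition relative to staurosporine, calculated by curve fitting.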

[2] = molecular target: T2, Aurora kinase A (Homo sapiens) (UniProt O14965); test: Inhibition of recombinant full length human N-terminal GST-tagged Aurora A expressed in baculovirus infected Sf9 cells at 1 uM using myelin basic protein as substrate after 60 mins by ADP-Glo luminescence assay relative to control
T2 sequence (whole entry): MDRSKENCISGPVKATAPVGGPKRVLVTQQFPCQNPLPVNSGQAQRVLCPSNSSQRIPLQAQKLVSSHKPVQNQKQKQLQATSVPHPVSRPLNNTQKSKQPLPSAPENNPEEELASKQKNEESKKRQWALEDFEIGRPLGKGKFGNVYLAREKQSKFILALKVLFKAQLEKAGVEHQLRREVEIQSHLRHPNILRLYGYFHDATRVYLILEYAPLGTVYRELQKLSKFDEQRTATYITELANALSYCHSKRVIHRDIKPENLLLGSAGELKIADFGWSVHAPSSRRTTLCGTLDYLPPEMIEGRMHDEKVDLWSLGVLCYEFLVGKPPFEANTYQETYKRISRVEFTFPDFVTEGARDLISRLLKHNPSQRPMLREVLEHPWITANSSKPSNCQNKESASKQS
In short: (§1)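 Purified active Aurora A or Aurora B with myelin basic protein substrate and 10 µM ATP; compounds dissolved in DMSO and tested at a single concentration (10 µM screen, or 1 µM). Reaction 60 min at room temperature, then ADP-Glo reagent 30 min and detection reagent 30 min; luminescence read. Inhibition expressed relative to 10 µM staurosporine.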

[3] = molecular target: T1, Aurora kinase B; test: Inhibition of recombinant full length human N-terminal GST-tagged Aurora B expressed in baculovirus infected Sf9 cells at 1 uM using myelin basic protein as substrate after 60 mins by ADP-Glo luminescence assay relative to control; in short: as §1
[4] = molecular target: T2, Aurora kinase A (Homo sapiens); test: Inhibition of recombinant full length human N-terminal GST-tagged Aurora A expressed in baculovirus infected Sf9 cells at 10 uM using myelin basic protein as substrate after 60 mins by ADP-Glo luminescence assay relative to control; in short: as §1
[5] = molecular target: T1, Aurora kinase B; test: Inhibition of recombinant full length human N-terminal GST-tagged Aurora B expressed in baculovirus infected Sf9 cells at 10 uM using myelin basic protein as substrate after 60 mins by ADP-Glo luminescence assay relative to control; in short: as §1
[6] = molecular target: T1, Aurora kinase B; test: Inhibition of Aurora B in human HeLa cells assessed as reduction in histone H3 phosphorylation at Ser10 residue after 1 hr by Western blot analysis; assay type: cell-based
In short: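 HeLa cells synchronized in mitosis by a 16 h Monastrol block, then released into Monastrol-free medium containing inhibitor at graded concentrations; Hesperadin 5 µM and DMSO as references. Cells harvested 1 h after release, lysed in RIPA with protease/phosphatase inhibitors, 20 µg protein resolved on 8~15% SDS-PAGE. Immunoblotted for phospho-H3S10, total histone H3, α-tubulin and Aurora B.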

[7] = system: HeLa; test: Cell cycle arrest in human HeLa cells assessed as accumulation at G2/M phase at 50 uM after 24 hrs by propidium iodide staining based flow cytometry (reference value: 12 %); assay type: functional
In short: (§2)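 HeLa cells seeded the day before and exposed to inhibitor (10 or 50 µM) or DMSO for 24 h, harvested non-enzymatically, fixed in cold 70% EtOH at 4 °C for 2 h, stained with PI/Triton X-100 solution containing RNase A (25 °C, 20 min, dark). Cell cycle distribution was measured by flow cytometry, and the G2/M percentage was compared with DMSO.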

[8] = system: HeLa; test: Cell cycle arrest in human HeLa cells assessed as increase in accumulation at G2/M phase at 50 uM after 24 hrs by propidium iodide staining based flow cytometry relative to control; assay type: functional; in short: as §2

Row | SMILES | IC50 [1] | inhibition [2] | inhibition [3] | inhibition [4] | inhibition [5] | further results
1 | O=C(Nc1ccc(F)cc1)Nc1ccc(CNc2nc3ccc(OCCN4CCOCC4)cc3s2)cc1 | 700 nM | inactive | 44% | – | – | –
2 | S=C(Nc1ccc(Cl)cc1)Nc1ccc(CNc2nc3ccc(OCCN4CCOCC4)cc3s2)cc1 | 110 nM | 3% | 94% | – | – | –
3 | O=S(=O)(Nc1ccc(CNc2nc3ccc(OCCN4CCOCC4)cc3s2)cc1)c1ccc(Cl)cc1 | – | – | – | inactive | 28% | –
4 | COc1ccc(C(=O)Nc2ccc(CNc3nc4ccc(OCCN5CCOCC5)cc4s3)cc2)cc1 | 700 nM | – | – | inactive | 85% | –
5 | O=C(Nc1ccccc1)n1ccc(CNc2nc3ccc(OCCN4CCOCC4)cc3s2)n1 | – | – | – | – | 12% | –
6 | O=C(Nc1cccc(Cl)c1)Nc1cccc(CNc2nc3ccc(OCCN4CCOCC4)cc3s2)c1 | 1000 nM | inactive | 33% | – | – | –
7 | O=C(Nc1ccc(Cl)cc1)Nc1ccc(CNc2nc3ccc(OCCN4CCOCC4)cc3s2)cc1 | 120 nM | inactive | 100% | – | – | inhibition [6]: Dose-dependent effect; Activity [7]: 17%
8 | O=C(Nc1ccc(Br)cc1)Nc1ccc(CNc2nc3ccc(OCCN4CCOCC4)cc3s2)cc1 | 90 nM | 9% | 83% | – | – | inhibition [6]: Dose-dependent effect; fold change (FC) [8]: >2
9 | O=C(Nc1ccc(F)cc1)n1ccc(CNc2nc3ccc(OCCN4CCOCC4)cc3s2)n1 | – | – | – | – | 5% | –
10 | O=S(=O)(Nc1ccc(CNc2nc3ccc(OCCN4CCOCC4)cc3s2)cc1)c1ccccc1 | – | – | – | inactive | 16% | –
11 | O=C(Nc1cccc(CNc2nc3ccc(OCCN4CCOCC4)cc3s2)c1)c1ccc(F)cc1 | 9000 nM | – | – | inactive | 56% | –
12 | O=C(Nc1ccccc1)Nc1ccc(CNc2nc3ccc(OCCN4CCOCC4)cc3s2)cc1 | 270 nM | inactive | 91% | – | – | –
13 | COc1ccc(NC(=S)Nc2ccc(CNc3nc4ccc(OCCN5CCOCC5)cc4s3)cc2)cc1 | 360 nM | inactive | 72% | – | – | –
14 | CN(C)CCOc1ccc2nc(NCc3ccc(NC(=O)Nc4ccc(Cl)cc4)cc3)sc2c1 | 320 nM | inactive | 65% | – | – | –
15 | O=C(Nc1cccc(CNc2nc3ccc(OCCN4CCOCC4)cc3s2)c1)c1ccccc1 | – | – | – | inactive | 24% | –
16 | O=C(Nc1ccc(Cl)cc1)Nc1cccc(CNc2nc3ccc(OCCN4CCOCC4)cc3s2)c1 | 1200 nM | inactive | 31% | – | – | –

Row | SMILES | IC50 [1] | inhibition [2] | inhibition [3] | inhibition [4] | inhibition [5] | further results
17 | O=C(Nc1cccc(CNc2nc3ccc(OCCN4CCOCC4)cc3s2)c1)c1cccc(Cl)c1 | – | – | – | inactive | 30% | –
18 | COc1ccc(NC(=O)Nc2ccc(CNc3nc4ccc(OCCN5CCOCC5)cc4s3)cc2)cc1 | 250 nM | inactive | 79% | – | – | –
19 | O=C(Nc1ccc(CNc2nc3ccc(OCCN4CCOCC4)cc3s2)cc1)c1cccc(Cl)c1 | 1400 nM | – | – | inactive | 91% | –
20 | O=C(Nc1ccc(Cl)cc1)n1ccc(CNc2nc3ccc(OCCN4CCOCC4)cc3s2)n1 | – | – | – | – | 31% | –
21 | O=C(Nc1ccc(CNc2nc3ccc(OCCN4CCOCC4)cc3s2)cc1)c1ccc(Cl)cc1 | 3000 nM | – | – | inactive | 59% | –
22 | O=S(=O)(Nc1ccc(CNc2nc3ccc(OCCN4CCOCC4)cc3s2)cc1)c1ccc(F)cc1 | – | – | – | inactive | 30% | –
23 | O=C(Nc1ccc(Cl)cc1)Nc1ccc(CNc2nc3ccc(OCCN4CCCCC4)cc3s2)cc1 | 2300 nM | inactive | 5% | – | – | –
24 | O=C(Nc1ccc(Cl)c(Cl)c1)n1ccc(CNc2nc3ccc(OCCN4CCOCC4)cc3s2)n1 | – | – | – | – | 46% | –
25 | O=C(Nc1ccc(CNc2nc3ccc(OCCN4CCOCC4)cc3s2)cc1)c1ccccc1 | – | – | – | inactive | 25% | –
26 | O=C(Nc1ccc(CNc2nc3ccc(OCCN4CCOCC4)cc3s2)cc1)Nc1cccc(Cl)c1 | 460 nM | inactive | 67% | – | – | –
27 | O=C(Nc1ccccc1CNc1nc2ccc(OCCN3CCOCC3)cc2s1)c1ccccc1 | – | – | – | inactive | inactive | –
28 | O=C(Nc1ccccc1)Nc1cccc(CNc2nc3ccc(OCCN4CCOCC4)cc3s2)c1 | 3100 nM | inactive | 37% | – | – | –
29 | O=C(Nc1ccc(CNc2nc3ccc(OCCN4CCOCC4)cc3s2)cc1)Nc1ccc(Cl)c(Cl)c1 | 270 nM | 2% | 77% | – | – | –
30 | O=C(Nc1ccc(Br)cc1)n1ccc(CNc2nc3ccc(OCCN4CCOCC4)cc3s2)n1 | – | – | – | – | 31% | –
31 | O=C(Nc1cccc(CNc2nc3ccc(OCCN4CCOCC4)cc3s2)c1)c1ccc([N+](=O)[O-])cc1 | – | – | – | inactive | 17% | –
32 | O=C(Nc1cccc(CNc2nc3ccc(OCCN4CCOCC4)cc3s2)c1)c1ccc(Cl)cc1 | 6200 nM | – | – | inactive | 42% | –
